We go through one molecule from ChEMBL document CHEMBL4819008, “Design, synthesis, and evaluation of "dual-site"-binding diarylpyrimidines targeting both NNIBP and the NNRTI adjacent site of the HIV-1 reverse transcriptase” (Eur J Med Chem, 2021).

Each structure is given as a SMILES string.

Series [1] has as its system Human immunodeficiency virus 1. Briefly: Antiviral activity against wild type HIV1 NL4-3 infected in human TZM-bl cells assessed as reduction in viral infection measured after 1 day by luciferase reporter gene assay based luminiscence assay. The series is classed as functional, organism-based. Particulars: Human immunodeficiency virus 1, NL4-3, TZM-bl, 24 h. In a few lines: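 TZM-bl cells got a single-round infection with 800 TCID50 of NL4-3 at various compound concentrations, top concentration 100 ng/mL. Luminescence was read 1 day post-infection. EC50 is the concentration giving a 50% decrease in luciferase RLU versus control wells, determined in at least triplicate.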
(In a reporter assay the amount or activity of a reporter protein is the signal.)

The nature of series [2]: Cytotoxicity against human TZM-bl cells assessed as reduction in cell viability measured after 1 day by CytoTox-Glo assay. In kind it is cell-based. The essentials:
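TZM-bl cells were cultured 1 day with various compound concentrations, in parallel with the antiviral assay, top concentration 100 ng/mL. Viable cells were measured by CytoTox-Glo. CC50 is the concentration causing a 50% reduction in cell viability.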

Series [3] can be described thus: Selectivity index, ratio of CC50 for human TZM-bl cells to EC50 for wild type HIV1 NL4-3 infected in human TZM-bl cells. In kind it is toxicity, cell-based. Particulars: read-out: Ratio CC50/EC50. The essentials: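 Selectivity index is CC50/EC50, with both values from the TZM-bl assays: NL4-3 single-round luciferase infection and CytoTox-Glo viability, each over 1 day.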

In series [4] the test system is Human immunodeficiency virus 1. Put plainly: Antiviral activity against wild type HIV-1 3B infected in human MT4 cells assessed as inhibition of virus-induced cytopathic effect measured after 5 days by MTT assay. The series is classed as functional, organism-based. Particulars: Human immunodeficiency virus 1, 3B, MT4, 120 h. In a few lines:
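MT-4 cells at 6 × 10^5 cells/mL were infected with virus stock at 100–300 CCID50 in the presence of serial 5-fold compound dilutions, in triplicate wells. Viability was read by MTT reduction 5 days after infection, with absorbance at 540 and 690 nm and the median OD of three wells used. EC50 is the concentration giving 50% protection from viral cytopathicity.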
(Cytopathic effects are the visible damage that an infection or toxin causes in cultured cells.)

Series [5] is described as follows: Cytotoxicity against human MT4 cells assessed as reduction in cell viability measured after 5 days by MTT assay. The conditions noted are these: time 5 day. In kind it is cell-based. The essentials: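 Mock-infected MT-4 cells (6 × 10^5 cells/mL) were run in parallel with the infected wells, under serial 5-fold compound dilutions in triplicate. MTT viability was read after 5 days and the median OD of three wells used. CC50 is the concentration that reduced OD540 of the mock-infected cells by 50%.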
(In general: Tetrazolium assays rely on reduction of a dye to a coloured formazan, in cell work by metabolically active cells.)

The nature of series [6]: Selectivity index, ratio of CC50 for human MT4 cells to EC50 for wild type HIV-1 3B infected in human MT4 cells. In kind it is toxicity, cell-based. Particulars: read-out: Ratio CC50/EC50.
Series [7] concerns the target Human immunodeficiency virus type 1 reverse transcriptase (Human immunodeficiency virus 1) (UniProt Q72547). Briefly: Potency index, ratio of ETV IC50 to test compound IC50 for Inhibition of HIV-1 reverse transcriptase assessed as reduction in biotin-dUTP incorporation into cDNA incubated for 1 hr with DIG-dUTP, biotin-dUTP and dTTP followed by transferring onto streptavidin-coated plate and measured after 1 hr by ELISA. Particulars: time 2.0 hrs.

Series [8] has as its system Human immunodeficiency virus 1. Briefly: Antiviral activity against HIV-1 harboring reverse transcriptase L100I mutant infected in human MT4 cells assessed as inhibition of virus induced cytopathic effect measured after 5 days by MTT assay. In kind it is functional, organism-based. Particulars: Human immunodeficiency virus 1, MT4, 120 h. The essentials: (§1)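 MT-4 cells, exponentially growing, resuspended at 6 × 10^5 cells/mL and infected with the mutant HIV-1 stock at 100–300 CCID50. Compounds were added as 5-fold serial dilutions, in triplicate wells, alongside mock-infected wells. After 5 days, viability was read by MTT reduction at 540 and 690 nm using the median OD of three wells. EC50 is the concentration giving 50% protection from viral cytopathogenicity.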

Series [9] concerns Human immunodeficiency virus 1. Briefly: Antiviral activity against HIV-1 harboring reverse transcriptase K103N mutant infected in human MT4 cells assessed as inhibition of virus induced cytopathic effect measured after 5 days by MTT assay. The series is classed as functional, organism-based. Particulars: Human immunodeficiency virus 1, MT4, 120 h. In a few lines: as §1
The subject of series [10] is Human immunodeficiency virus 1. Put plainly: Antiviral activity against HIV-1 harboring reverse transcriptase Y181C mutant infected in human MT4 cells assessed as inhibition of virus induced cytopathic effect measured after 5 days by MTT assay. In kind it is functional, organism-based. The conditions noted are these: Human immunodeficiency virus 1, MT4, 120 h. In a few lines: as §1

Series [11] concerns Human immunodeficiency virus 1. Put plainly: Antiviral activity against HIV-1 harboring reverse transcriptase Y188L mutant infected in human MT4 cells assessed as inhibition of virus induced cytopathic effect measured after 5 days by MTT assay. The series is classed as functional, organism-based. The conditions noted are these: Human immunodeficiency virus 1, MT4, 120 h. The essentials: as §1

The test system of series [12] is Human immunodeficiency virus 1. Briefly: Antiviral activity against HIV-1 harboring reverse transcriptase E138K mutant infected in human MT4 cells assessed as inhibition of virus induced cytopathic effect measured after 5 days by MTT assay. The series is classed as functional, organism-based. Particulars: Human immunodeficiency virus 1, MT4, 120 h. The essentials: as §1

Series [13] concerns Human immunodeficiency virus 1. Put plainly: Antiviral activity against HIV-1 harboring reverse transcriptase F227L/V106A mutant infected in human MT4 cells assessed as inhibition of virus induced cytopathic effect measured after 5 days by MTT assay. In kind it is functional, organism-based. Particulars: Human immunodeficiency virus 1, MT4, 120 h. In a few lines:
as §1

Series [14] concerns Human immunodeficiency virus 1. Put plainly: Antiviral activity against HIV-1 harboring reverse transcriptase RES056 mutant infected in human MT4 cells assessed as inhibition of virus induced cytopathic effect measured after 5 days by MTT assay. In kind it is functional, organism-based. Particulars: Human immunodeficiency virus 1, MT4, 120 h. In a few lines:
as §1

For series [15], the target named is Human immunodeficiency virus type 1 reverse transcriptase (Human immunodeficiency virus 1, UniProt Q72547). Briefly: Inhibition of HIV-1 reverse transcriptase assessed as reduction in biotin-dUTP incorporation into cDNA incubated for 1 hr with DIG-dUTP, biotin-dUTP and dTTP followed by transferring onto streptavidin-coated plate and measured after 1 hr by ELISA. The essentials: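 Recombinant WT HIV-1 RT was tested with a Roche colorimetric kit. Enzyme, reconstituted template, DIG-dUTP, biotin-dUTP and dTTP were incubated 1 h at 37 °C in incubation buffer with or without inhibitor. The mix was then held 1 h at 37 °C on a streptavidin-coated plate, then anti-DIG-POD 1 h at 37 °C, then ABTS at 25 °C, and read at OD405.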

For series [16], the system named is Human immunodeficiency virus 1. Briefly: Potency index, ratio of nevirapine EC50 to test compound EC50 for antiviral activity against wild type HIV-1 3B infected in human MT4 cells assessed as inhibition of virus-induced cytopathic effect measured after 5 days by MTT assay. In kind it is functional. Particulars: time 5 day.
For series [17], the system named is Human immunodeficiency virus 1. Put plainly: Potency index, ratio of AZT EC50 to test compound EC50 for antiviral activity against wild type HIV-1 3B infected in human MT4 cells assessed as inhibition of virus-induced cytopathic effect measured after 5 days by MTT assay. In kind it is functional. Particulars: time 5 day.
Series [18] relates to Human immunodeficiency virus 1. Briefly: Potency index, ratio of EFV EC50 to test compound EC50 for antiviral activity against HIV-1 harboring reverse transcriptase Y188L mutant infected in human MT4 cells assessed as inhibition of virus induced cytopathic effect measured after 5 days by MTT assay. The series is classed as functional. Particulars: time 5 day.
Series [19] in a line: Antiviral activity against HIV-2 ROD infected in human MT4 cells assessed as protection against virus-induced cytopathic effect measured after 5 days by MTT assay. The conditions noted are these: Human immunodeficiency virus 2, ISOLATE ROD, MT4, 120 h.

By EC50 is commonly meant the midpoint of the concentration-response curve. The term CC50 denotes the concentration that lowers cell viability or growth by half. As usually defined, the IC50 is the concentration at which inhibition is half-maximal. As for `C#CCNC(=O)/C=C/c1cnc(Nc2ccc(C#N)cc2)nc1Oc1c(C)cc(C#N)cc1C`, the EC50 in series [1] turned out to be 2.45 nM; in series [4] it was 5.2 nM; in series [8], 113 nM; in series [9], 10.4 nM; in series [10], 61.8 nM; in [11] it was 64.5 nM. The EC50 in [12] was 10.6 nM; in series [13], 402 nM; in series [14] it was 1290 nM; in series [19], above 141000 nM. In addition, the CC50 at 24 h in series [2] was above 222 nM. Also, the selectivity ratio in series [3] is above 91; in series [6], 26900. In addition, the 50% cytotoxic concentration (CC50) at 120 h in [5] was 141000 nM. For the same molecule, in series [7], the Ratio IC50 was determined as 6. Further, the IC50 in [15] is 59 nM. Also, the “Ratio EC50” value in series [16] turned out to be 16.2; in series [17] it was 3.5; in series [18], 2.3.
